Tests used:
Type in all cases: functional
[1] = test system: Rattus norvegicus; assay: Effect on level of high density lipoprotein cholesterol (relative to untreated control) in cholesterol fed-male rats at 62 mg/kg/day
Summary of the method: (§1)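 Male Sprague–Dawley rats (groups of six) fed a cholic acid- and cholesterol-supplemented diet; compound mixed into the diet, given ad libitum for eight days. Lipoproteins were separated by ultracentrifugation, and cholesterol was measured by an enzymatic colorimetric method. Results are % change versus untreated controls, with significance at p < 0.05.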

[2] = test system: Rattus norvegicus; assay: Effect on level of apolipoprotein (Apo) AI (relative to untreated control) in cholesterol fed-male rats at 62 mg/kg/day
Summary of the method: (§2)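 Six male Sprague–Dawley rats per group, fed a cholic acid/cholesterol-supplemented diet, received compound in the diet ad libitum for eight days. Serum Apo A–I was measured by SDS-PAGE or by rat competition ELISA and reported as % change versus untreated controls (p < 0.05). Gemfibrozil was the internal positive control in each study.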

[3] = test system: Rattus norvegicus; assay: Effect on level of total cholesterol (relative to untreated control) in cholesterol fed-male rats at 62 mg/kg/day; summary of the method: as §1
[4] = test system: Rattus norvegicus; assay: Effect on change in body weight gain (relative to untreated control) in cholesterol fed-male rats at 62 mg/kg/day
Summary of the method: (§3)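 Male Sprague–Dawley rats, six per group, on a cholic acid- and cholesterol-supplemented diet. Compounds were mixed into the diet and given ad libitum for eight days. Change in body weight gain is expressed as a percentage of untreated controls. Significance was set at p < 0.05 versus untreated controls.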

[5] = test system: Rattus norvegicus; assay: Effect on level of triglyceride in (relative to untreated control) in cholesterol fed-male rats at 62 mg/kg/day
Summary of the method: (§4)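 Serum triglycerides were measured in groups of six male Sprague–Dawley rats on a cholic acid/cholesterol-supplemented diet. Compound was dosed in the diet, ad libitum, for eight days. Results are % change relative to untreated controls, with significance at p < 0.05.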

[6] = test system: Rattus norvegicus; assay: Effect on level of total cholesterol (relative to untreated control) in cholesterol fed-male rats at 78 mg/kg/day; summary of the method: as §1
[7] = test system: Rattus norvegicus; assay: Effect on level of triglyceride in (relative to untreated control) in cholesterol fed-male rats at 78 mg/kg/day
Summary of the method: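 Compound given in diet ad libitum for eight days to groups of six male Sprague–Dawley rats on a cholic acid and cholesterol-supplemented diet. Serum triglycerides expressed as % change relative to untreated controls, with significance at p < 0.05. Gemfibrozil served as internal positive control within each study.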

[8] = test system: Rattus norvegicus; assay: Effect on change in body weight gain (relative to untreated control) in cholesterol fed-male rats at 78 mg/kg/day; summary of the method: as §3
[9] = test system: Rattus norvegicus; assay: Effect on level of apolipoprotein (Apo) AI (relative to untreated control) in cholesterol fed-male rats at 78 mg/kg/day; summary of the method: as §2
[10] = test system: Rattus norvegicus; assay: Effect on level of high density lipoprotein cholesterol (relative to untreated control) in cholesterol fed-male rats at 78 mg/kg/day; summary of the method: as §1
[11] = test system: Rattus norvegicus; assay: Effect on level of triglyceride in (relative to untreated control) in cholesterol fed-male rats at 38 mg/kg/day; summary of the method: as §4
[12] = test system: Rattus norvegicus; assay: Effect on level of apolipoprotein (Apo) AI (relative to untreated control) in cholesterol fed-male rats at 38 mg/kg/day; summary of the method: as §2
[13] = test system: Rattus norvegicus; assay: Effect on change in body weight gain (relative to untreated control) in cholesterol fed-male rats at 38 mg/kg/day; summary of the method: as §3
[14] = test system: Rattus norvegicus; assay: Effect on level of high density lipoprotein cholesterol (relative to untreated control) in cholesterol fed-male rats at 38 mg/kg/day
Summary of the method: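 Cholic acid/cholesterol-fed male Sprague–Dawley rats (n = 6 per group) were dosed via diet ad libitum for eight days. Lipoproteins were separated by ultracentrifugation and HDL cholesterol was quantified by an enzymatic colorimetric method. Values are % change relative to untreated controls, with significance at p < 0.05. Gemfibrozil was the internal positive control.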

[15] = test system: Rattus norvegicus; assay: Effect on level of total cholesterol (relative to untreated control) in cholesterol fed-male rats at 38 mg/kg/day; summary of the method: as §1
[16] = test system: Rattus norvegicus; assay: Effect on level of triglyceride in (relative to untreated control) in cholesterol fed-male rats at 76 mg/kg/day; summary of the method: as §4
[17] = test system: Rattus norvegicus; assay: Effect on change in body weight gain (relative to untreated control) in cholesterol fed-male rats at 76 mg/kg/day; summary of the method: as §3
[18] = test system: Rattus norvegicus; assay: Effect on level of high density lipoprotein cholesterol (relative to untreated control) in cholesterol fed-male rats at 76 mg/kg/day; summary of the method: as §1
[19] = test system: Rattus norvegicus; assay: Effect on level of apolipoprotein (Apo) AI (relative to untreated control) in cholesterol fed-male rats at 76 mg/kg/day; summary of the method: as §2
[20] = test system: Rattus norvegicus; assay: Effect on level of total cholesterol (relative to untreated control) in cholesterol fed-male rats at 76 mg/kg/day; summary of the method: as §1

Cc1ccc(Cl)cc1N/C(S)=N/C[C@@H](C)O
Activity [1]: 60%
Activity [2]: 25%
Activity [3]: -1%
Activity [4]: -69%
Activity [5]: -68%

Cc1ccc(Cl)cc1/N=C(\S)N1CCC(O)C1 (stereo not given)
Activity [6]: -5%
Activity [7]: -24%
Activity [8]: 2%
Activity [9]: 4%
Activity [10]: 9%

Cc1ccc(Cl)cc1/N=C(\S)NCC(=O)O
Activity [11]: 4%
Activity [12]: 14%
Activity [13]: 10%
Activity [14]: 8%
Activity [15]: 24%

Cc1ccc(Cl)cc1N/C(S)=N/[C@@H](C)CO
Activity [16]: 1%
Activity [17]: 10%
Activity [18]: 32%
Activity [19]: 20%
Activity [20]: 48%

From ChEMBL document CHEMBL1144306, “1-Hydroxyalkyl-3-phenylthioureas as novel HDL-elevating agents” (2005)
